Series [1] deals with Bacillus subtilis. The series is described as follows: Antibacterial activity against Bacillus subtilis ATCC9372 assessed as bacterial growth inhibition incubated for 18 hrs by CLSI based broth microdilution method. In kind it is functional. The procedure, abridged: (§1)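 CLSI broth microdilution. Log-phase bacteria in Mueller Hinton broth added to 2-fold serial dilutions spanning 128 to 0.25 or 2 to 0.004 µg/mL. Incubated aerobically for 18 h at 37 °C, then OD600 read. MIC is the lowest concentration giving ≥90% growth inhibition; three independent assays.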

In series [2] the test system is Staphylococcus aureus. Put plainly: Antibacterial activity against Staphylococcus aureus ATCC29213 assessed as bacterial growth inhibition incubated for 18 hrs by CLSI based broth microdilution method. In kind it is functional. The essentials:
as §1

Series [3] deals with Staphylococcus aureus. The series is described as follows: Antibacterial activity against Staphylococcus aureus ATCC25923 assessed as bacterial growth inhibition incubated for 18 hrs by CLSI based broth microdilution method. In kind it is functional. The procedure, abridged: as §1
In series [4] the test system is Bacillus subtilis. The series is described as follows: Antibacterial activity against Bacillus subtilis MG27 assessed as bacterial growth inhibition incubated for 18 hrs by CLSI based broth microdilution method. It counts as functional. The essentials:
as §1

Series [5] has as its system Bacillus subtilis. Put plainly: Antibacterial activity against Bacillus subtilis 618 assessed as bacterial growth inhibition incubated for 18 hrs by CLSI based broth microdilution method. It counts as functional. The procedure, abridged: as §1
Series [6] deals with Bacillus subtilis. Put plainly: Antibacterial activity against Bacillus subtilis BS01 assessed as bacterial growth inhibition incubated for 18 hrs by CLSI based broth microdilution method. In kind it is functional. The procedure, abridged: as §1
Series [7] is described as follows: Cytotoxicity against African green monkey Vero cells assessed as reduction in cell viability incubated for 72 hrs by alamar blue staining based assay. In kind it is toxicity. The following applies: chlorocebus sabaeus. The essentials: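 Vero cells seeded at about 2 × 10^3 per well, 37 °C, 5% CO2. Compound added after 24 h and incubated 72 h. AlamarBlue (1:10 v/v) then added for 3 h in the dark, read at Ex/Em 560/590 nm. CC50 is the lowest concentration causing 50% loss of viability.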

Series [8] in a line: Selectivity index, ratio of CC50 for African green monkey Vero cells to MIC for Bacillus subtilis ATCC9372. In kind it is toxicity, cell-based. The following applies: read-out: Selectivity Index. The procedure, abridged:
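CC50 in Vero cells (72 h Alamar blue) divided by broth microdilution MIC against B. subtilis ATCC9372.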

Series [9] is described as follows: Metabolic stability in human liver microsomes assessed as half life preincubated for 5 mins followed by NADPH addition measured upto 45 mins by LC/MS analysis. It counts as ADME, Microsome. The following applies: time < 50 min. The procedure, abridged:
(§2)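 Liver microsomes at 0.75 mg/mL final protein, with test article and NADPH regeneration system (6 mM) in 100 mM phosphate buffer, pH 7.4. Preincubated 5 min at 37 °C, then started with NADPH. Quenched with acetonitrile containing internal standard at 5, 15, 30 and 45 min, centrifuged, and percent remaining measured by LC/MS. Ketanserin served as reference.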

Series [10] in a line: Metabolic stability in rat liver microsomes assessed as half life preincubated for 5 mins followed by NADPH addition measured upto 45 mins by LC/MS analysis. It counts as ADME, Microsome. The following applies: time < 50 min. The procedure, abridged:
as §2

Series [11] can be described thus: Metabolic stability in mouse liver microsomes assessed as half life preincubated for 5 mins followed by NADPH addition measured upto 45 mins by LC/MS analysis. It counts as ADME, Microsome. The following applies: time < 50 min. The essentials:
as §2

Series [12] in a line: Metabolic stability in human liver microsomes assessed as intrinsic clearance preincubated for 5 mins followed by NADPH addition measured upto 45 mins by LC/MS analysis. In kind it is ADME, Microsome. The following applies: time < 50 min, read-out: CLH. The procedure, abridged:
as §2

Series [13] in a line: Metabolic stability in rat liver microsomes assessed as intrinsic clearance preincubated for 5 mins followed by NADPH addition measured upto 45 mins by LC/MS analysis. The following applies: time < 50 min, read-out: CLH. In kind it is ADME, Microsome. The procedure, abridged:
as §2

Series [14] in a line: Metabolic stability in mouse liver microsomes assessed as intrinsic clearance preincubated for 5 mins followed by NADPH addition measured upto 45 mins by LC/MS analysis. In kind it is ADME, Microsome. The following applies: time < 50 min, read-out: CLH. The essentials:
as §2

The test system of series [15] is Staphylococcus aureus. The series is described as follows: Induction of resistance in Staphylococcus aureus ATCC29213 assessed as fold increase in MIC at 0.5 times MIC after 18 passages incubated for 24 hrs by resistance development assay. It counts as functional. The procedure, abridged:
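Serial passage of S. aureus ATCC29213. Initial MIC was found by broth microdilution. Bacteria from the 0.5 × MIC tubes (duplicate) were diluted to about 5 × 10^5 CFU/mL and re-exposed to compound for 24 h at 35 °C, then fold increase in MIC was determined. Repeated for 18 passages, with norfloxacin as comparator.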

In a further series the test system is Klebsiella pneumoniae. The series is described as follows: Antibacterial activity against Klebsiella pneumoniae 14578 assessed as bacterial growth inhibition incubated for 18 hrs by CLSI based broth microdilution method. In kind it is functional. The essentials: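 Broth microdilution to CLSI guidelines. Log-phase bacteria grown in Mueller Hinton broth, diluted, then exposed to 2-fold serial dilutions of compound (128 to 0.25 µg/mL or 2 to 0.004 µg/mL). Incubated aerobically 18 h at 37 °C. Growth read as OD600. MIC = lowest concentration giving ≥90% growth inhibition. Three independent assays.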

For series [16], the system named is Staphylococcus aureus. The series is described as follows: Bactericidal activity against Staphylococcus aureus ATCC25923 incubated for 24 hrs by broth microdilution method. In kind it is functional. The procedure, abridged:
(§3)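 MBC from the broth microdilution plates (MHB, 2-fold dilutions). After 24 h, 5 µL aliquots from clear wells were plated on LB agar and incubated aerobically 24 h at 37 °C, then colonies counted. MBC = lowest concentration with no colonies.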

The test system of series [17] is Bacillus subtilis. The series is described as follows: Bactericidal activity against Bacillus subtilis ATCC9372 incubated for 24 hrs by broth microdilution method. It counts as functional. The procedure, abridged: as §3

In brackets after ≈: the same amount, converted by molar mass.

Regarding `Cc1cc(C(F)(F)F)ccc1-c1cccc(COc2ccc(F)c(C(N)=O)c2F)c1`, the MIC in the series with Bacillus subtilis [1] stood at 0.031 mg/L (≈ 0.0736 µM); in the series with Staphylococcus aureus [2] it was 0.25 mg/L (≈ 0.593 µM); in the series on Staphylococcus aureus [3], 0.25 mg/L (≈ 0.593 µM); in the series on Bacillus subtilis [4], 0.063 mg/L (≈ 0.15 µM); in the series with Bacillus subtilis [5], 0.031 mg/L (≈ 0.0736 µM); with Bacillus subtilis [6], 0.016 mg/L (≈ 0.038 µM). In series [7], the CC50 at 72 h was over 20 mg/L. In addition, the selectivity ratio in series [8] is over 1250.
On to `COc1cc(C(F)(F)F)ccc1-c1cccc(COc2ccc(F)c(C(N)=O)c2F)c1`, for which the minimum inhibitory concentration (MIC) worked out at 0.063 mg/L (≈ 0.144 µM) with Bacillus subtilis [1], 1 mg/L (≈ 2.29 µM) in the series with Staphylococcus aureus [2] and 1 mg/L (≈ 2.29 µM) in the series with Staphylococcus aureus [3].
Consider `NC(=O)c1c(F)ccc(OCc2cccc(-c3ccc(C(F)(F)F)c(F)c3)c2)c1F`, for which the MIC in the series on Bacillus subtilis [1], with Staphylococcus aureus [2] and in the series with Staphylococcus aureus [3] was over 128 mg/L each time.
For the compound `CC(C)(C)c1ccc(-c2cccc(COc3ccc(F)c(C(N)=O)c3F)c2)cc1`, the MIC in the series with Bacillus subtilis [1] is 2 mg/L (≈ 5.06 µM); in the series on Staphylococcus aureus [2], over 128 mg/L; in the series with Staphylococcus aureus [3], over 128 mg/L.
`O=C(c1ccc(F)cc1)C1CCN(CCn2c(=O)[nH]c3ccccc3c2=O)CC1` [KETANSERIN]: the half-life in [9] is 30.4 min; in series [10], 14.5 min; in series [11], 8.57 min. The CLint scaled in [12] came to 3.43 L/h/kg; in series [13], 10.3 L/h/kg; in series [14], 38.2 L/h/kg.
In the case of `NC(=O)c1c(F)ccc(OCc2cccc(-c3ccc(Cl)cc3Cl)c2)c1F`, the MIC with Bacillus subtilis [1] came to 0.031 mg/L (≈ 0.0759 µM); with Staphylococcus aureus [2], 0.25 mg/L (≈ 0.612 µM); with Staphylococcus aureus [3], 0.25 mg/L (≈ 0.612 µM).
With `CCc1ccc(-c2cccc(COc3ccc(F)c(C(N)=O)c3F)c2)cc1`, the MIC in the series on Bacillus subtilis [1] was determined as 0.125 mg/L (≈ 0.34 µM); in the series on Staphylococcus aureus [2], 0.5 mg/L (≈ 1.36 µM); in the series on Staphylococcus aureus [3] it was 0.5 mg/L (≈ 1.36 µM).
Turning to `CCn1cc(C(=O)O)c(=O)c2cc(F)c(N3CCNCC3)cc21` [NORFLOXACIN], the “fold change (FC)” value in the series with Staphylococcus aureus [15] came out at 128.
Regarding `CN[C@H](CC(C)C)C(=O)N[C@H]1C(=O)N[C@@H](CC(N)=O)C(=O)N[C@H]2C(=O)N[C@H]3C(=O)N[C@H](C(=O)N[C@H](C(=O)O)c4cc(O)cc(O)c4-c4cc3ccc4O)[C@H](O)c3ccc(c(Cl)c3)Oc3cc2cc(c3O[C@@H]2O[C@H](CO)[C@@H](O)[C@H](O)[C@H]2O[C@H]2C[C@](C)(N)[C@H](O)[C@H](C)O2)Oc2ccc(cc2Cl)[C@H]1O` [VANCOMYCIN], the MIC was 1 mg/L (≈ 0.69 µM) with Bacillus subtilis [1] and over 128 mg/L with Klebsiella pneumoniae. The results for the MBC in the series with Staphylococcus aureus [16] and with Bacillus subtilis [17] were 0.5 mg/L (≈ 0.345 µM) and 1 mg/L (≈ 0.69 µM), respectively.
Consider `NC(=O)c1c(F)ccc(OCc2cccc(-c3ccc(C(F)(F)F)cc3F)c2)c1F`, for which the results for the minimal inhibitory concentration (MIC) in the series with Bacillus subtilis [1], in the series on Staphylococcus aureus [2] and in the series on Staphylococcus aureus [3] were 0.063 mg/L (≈ 0.148 µM), 1 mg/L (≈ 2.35 µM) and 1 mg/L (≈ 2.35 µM), respectively.
`CC(C)c1ccc(-c2cccc(COc3ccc(F)c(C(N)=O)c3F)c2)cc1`: the MIC in the series on Bacillus subtilis [1] was 0.5 mg/L (≈ 1.31 µM); in the series on Staphylococcus aureus [2] it was over 128 mg/L; in the series with Staphylococcus aureus [3], over 128 mg/L.
`NC(=O)c1c(F)ccc(OC(CO)c2cccc(-c3ccc(C(F)(F)F)cc3)c2)c1F` (stereo not drawn): the results for the minimum inhibitory concentration (MIC) with Bacillus subtilis [1], in the series with Staphylococcus aureus [2] and with Staphylococcus aureus [3] were 0.5 mg/L (≈ 1.14 µM), 8 mg/L (≈ 18.3 µM) and 4 mg/L (≈ 9.15 µM), respectively.
Take `NC(=O)c1c(F)ccc(OCc2cc(Cl)cc(-c3ccc(C(F)(F)F)cc3)c2)c1F`: the minimal inhibitory concentration (MIC) is 1 mg/L (≈ 2.26 µM) with Bacillus subtilis [1], over 128 mg/L in the series with Staphylococcus aureus [2] and over 128 mg/L with Staphylococcus aureus [3].
In the case of `NC(=O)c1c(F)ccc(OCc2nc3cc(Cl)cnc3s2)c1F`, the minimum inhibitory concentration (MIC) in the series on Bacillus subtilis [1] turned out to be 0.5 mg/L (≈ 1.41 µM); in the series on Staphylococcus aureus [2], 1 mg/L (≈ 2.81 µM); in the series on Staphylococcus aureus [3], 1 mg/L (≈ 2.81 µM).
Consider `Cc1ccc(-c2cccc(COc3ccc(F)c(C(N)=O)c3F)c2)cc1`, for which the results for the MIC in the series with Bacillus subtilis [1], with Staphylococcus aureus [2] and in the series with Staphylococcus aureus [3] were 0.125 mg/L (≈ 0.354 µM), 0.5 mg/L (≈ 1.41 µM) and 0.5 mg/L (≈ 1.41 µM), respectively.
`CCCCc1ccc(-c2cccc(COc3ccc(F)c(C(N)=O)c3F)c2)cc1`: the MIC in the series on Bacillus subtilis [1] turned out to be 0.125 mg/L (≈ 0.316 µM); with Staphylococcus aureus [2], 1 mg/L (≈ 2.53 µM); with Staphylococcus aureus [3], 0.5 mg/L (≈ 1.26 µM).
The matching figures for `NC(=O)c1c(F)ccc(OCc2cccc(-c3ccc(C(F)(F)F)cc3C(F)(F)F)c2)c1F`: 0.125 mg/L (≈ 0.263 µM), 0.5 mg/L (≈ 1.05 µM) and 0.5 mg/L (≈ 1.05 µM).

The values above are taken from ChEMBL document CHEMBL5338714, “Design, synthesis and biological evaluation of biphenyl-benzamides as potent FtsZ inhibitors” (Eur J Med Chem, 2022).
